Experimental data from ChEMBL document CHEMBL5247575 (J Med Chem, 2018).

Experiments:
Bacteria [1] = assay: Inhibition of bacteria KPC-2 assessed as second order rate constant K2/K using nitrocefin as substrate
In short: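 Steady-state kinetics, 10 mM phosphate-buffered saline pH 7.4. Progress curves recorded with fixed enzyme and nitrocefin and increasing nM inhibitor. Each curve fitted to a time-course equation to give k_obs. k2/K derived from these and corrected for nitrocefin concentration relative to its Km.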

Acinetobacter baumannii [2] = assay: Synergistic antibacterial activity against Acinetobacter baumannii PR319 producing OXA-23/24/40 assessed as meropenem MIC at 4 ug/ml by broth microdilution method; format: functional; settings: dose 4 µg/ml
Klebsiella pneumoniae [3] = assay: Synergistic antibacterial activity against Klebsiella pneumoniae 935/1884 producing KPC-3 assessed as cefepime MIC at 4 ug/ml by broth microdilution method; format: functional; settings: dose 4 µg/ml
Pseudomonas aeruginosa [4] = assay: Synergistic antibacterial activity against Pseudomonas aeruginosa CL232 assessed as cefepime MIC at 4 ug/ml by broth microdilution method; format: functional; settings: dose 4 µg/ml
Klebsiella pneumoniae [5] = assay: Synergistic antibacterial activity against Klebsiella pneumoniae 1315/2198 producing KPC-3 assessed as cefepime MIC at 4 ug/ml by broth microdilution method; format: functional; settings: dose 4 µg/ml
In short: (§1)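 Broth microdilution per CLSI guidelines, using custom frozen panels. […] Each partner drug was also tested alone. MICs were run in triplicate and the modal value is reported.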

Acinetobacter baumannii [6] = assay: Synergistic antibacterial activity against ADC deleted Acinetobacter baumannii transfected with pWH1266 OXA-23 assessed as meropenem MIC at 4 ug/ml by broth microdilution method; format: functional; settings: dose 4 µg/ml
Bacteria [7] = assay: Inhibition of bacteria PDC-3 assessed as second order rate constant K2/K using nitrocefin as substrate
Klebsiella pneumoniae [8] = assay: Synergistic antibacterial activity against Klebsiella pneumoniae 901/1860 producing KPC-3 assessed as cefepime MIC at 4 ug/ml by broth microdilution method; format: functional; settings: dose 4 µg/ml
Klebsiella pneumoniae [9] = assay: Synergistic antibacterial activity against Klebsiella pneumoniae jefferson 1775 producing OXA-48 assessed as cefepime MIC at 4 ug/ml by broth microdilution method; format: functional; settings: dose 4 µg/ml
Acinetobacter baumannii [10] = assay: Synergistic antibacterial activity against Acinetobacter baumannii PR359 producing OXA-23 assessed as meropenem MIC at 4 ug/ml by broth microdilution method; format: functional; settings: dose 4 µg/ml
Klebsiella pneumoniae [11] = assay: Synergistic antibacterial activity against Klebsiella pneumoniae CAV 1636 producing OXA-181 assessed as meropenem MIC at 4 ug/ml by broth microdilution method; format: functional; settings: dose 4 µg/ml
Bacteria [12] = assay: Inhibition of bacteria KPC-2 assessed as half life using nitrocefin as substrate
Acinetobacter baumannii [13] = assay: Synergistic antibacterial activity against ADC deleted Acinetobacter baumannii assessed as cefepime MIC at 4 ug/ml by broth microdilution method; format: functional; settings: dose 4 µg/ml
Pseudomonas aeruginosa [14] = assay: Synergistic antibacterial activity against Pseudomonas aeruginosa 839 assessed as meropenem MIC at 4 ug/ml by broth microdilution method; format: functional; settings: dose 4 µg/ml
Klebsiella pneumoniae [15] = assay: Synergistic antibacterial activity against Klebsiella pneumoniae jefferson 1773 producing OXA-181 assessed as meropenem MIC at 4 ug/ml by broth microdilution method; format: functional; settings: dose 4 µg/ml
Klebsiella pneumoniae [16] = assay: Synergistic antibacterial activity against Klebsiella pneumoniae 1398/2291 producing KPC-3 assessed as cefepime MIC at 4 ug/ml by broth microdilution method; format: functional; settings: dose 4 µg/ml; in short: as §1
Klebsiella pneumoniae [17] = assay: Synergistic antibacterial activity against Klebsiella pneumoniae 1354/2241 producing KPC-3 assessed as meropenem MIC at 4 ug/ml by broth microdilution method; format: functional; settings: dose 4 µg/ml; in short: as §1
Acinetobacter baumannii [18] = assay: Synergistic antibacterial activity against Acinetobacter baumannii PR476 producing OXA-24/40 assessed as cefepime MIC at 4 ug/ml by broth microdilution method; format: functional; settings: dose 4 µg/ml
Pseudomonas aeruginosa [19] = assay: Synergistic antibacterial activity against Pseudomonas aeruginosa 715 assessed as meropenem MIC at 4 ug/ml by broth microdilution method; format: functional; settings: dose 4 µg/ml
Bacteria [20] = assay: Inhibition of bacteria ADC-7 assessed as half life using nitrocefin as substrate
Klebsiella pneumoniae [21] = assay: Synergistic antibacterial activity against Klebsiella pneumoniae jefferson 1773 producing OXA-181 assessed as cefepime MIC at 4 ug/ml by broth microdilution method; format: functional; settings: dose 4 µg/ml
Klebsiella pneumoniae [22] = assay: Synergistic antibacterial activity against Klebsiella pneumoniae CAV 1543 producing OXA-48 assessed as cefepime MIC at 4 ug/ml by broth microdilution method; format: functional; settings: dose 4 µg/ml
Escherichia coli [23] = assay: Synergistic antibacterial activity against Escherichia coli DH10B transfected with pBC SK (-) KPC-2 assessed as meropenem MIC at 4 ug/ml by broth microdilution method; format: functional; settings: dose 4 µg/ml
Acinetobacter baumannii [24] = assay: Synergistic antibacterial activity against Acinetobacter baumannii PR359 producing OXA-23 assessed as cefepime MIC at 8 ug/ml by broth microdilution method; format: functional; settings: dose 8 µg/ml
Pseudomonas aeruginosa [25] = assay: Synergistic antibacterial activity against Pseudomonas aeruginosa 715 assessed as meropenem MIC at 8 ug/ml by broth microdilution method; format: functional; settings: dose 8 µg/ml
Klebsiella pneumoniae [26] = assay: Synergistic antibacterial activity against Klebsiella pneumoniae 972/1910 producing KPC-3 assessed as meropenem MIC at 8 ug/ml by broth microdilution method; format: functional; settings: dose 8 µg/ml
Klebsiella pneumoniae [27] = assay: Synergistic antibacterial activity against Klebsiella pneumoniae CAV 1543 producing OXA-48 assessed as meropenem MIC at 8 ug/ml by broth microdilution method; format: functional; settings: dose 8 µg/ml
Escherichia coli [28] = assay: Synergistic antibacterial activity against Escherichia coli DH10B transfected with pBR322-catI-KPC-2 assessed as cefepime MIC at 8 ug/ml by broth microdilution method; format: functional; settings: dose 8 µg/ml; in short: as §1
Klebsiella pneumoniae [29] = assay: Synergistic antibacterial activity against Klebsiella pneumoniae NY BS producing OXA-232 assessed as cefepime MIC at 8 ug/ml by broth microdilution method; format: functional; settings: dose 8 µg/ml
Acinetobacter baumannii [30] = assay: Synergistic antibacterial activity against Acinetobacter baumannii PR476 producing OXA-24/40 assessed as cefepime MIC at 8 ug/ml by broth microdilution method; format: functional; settings: dose 8 µg/ml
Klebsiella pneumoniae [31] = assay: Synergistic antibacterial activity against Klebsiella pneumoniae 776/1742 producing KPC-2 assessed as meropenem MIC at 8 ug/ml by broth microdilution method; format: functional; settings: dose 8 µg/ml
Klebsiella pneumoniae [32] = assay: Synergistic antibacterial activity against Klebsiella pneumoniae 1354/2241 producing KPC-3 assessed as cefepime MIC at 8 ug/ml by broth microdilution method; format: functional; settings: dose 8 µg/ml; in short: as §1
Acinetobacter baumannii [33] = assay: Synergistic antibacterial activity against Acinetobacter baumannii PR381 producing OXA-24/40 assessed as cefepime MIC at 8 ug/ml by broth microdilution method; format: functional; settings: dose 8 µg/ml
Acinetobacter baumannii [34] = assay: Synergistic antibacterial activity against Acinetobacter baumannii PR319 producing OXA-23/24/40 assessed as meropenem MIC at 8 ug/ml by broth microdilution method; format: functional; settings: dose 8 µg/ml
Klebsiella pneumoniae [35] = assay: Synergistic antibacterial activity against Klebsiella pneumoniae 1315/2198 producing KPC-3 assessed as meropenem MIC at 8 ug/ml by broth microdilution method; format: functional; settings: dose 8 µg/ml; in short: as §1
Klebsiella pneumoniae [36] = assay: Synergistic antibacterial activity against Klebsiella pneumoniae jefferson 1775 producing OXA-48 assessed as meropenem MIC at 8 ug/ml by broth microdilution method; format: functional; settings: dose 8 µg/ml
Klebsiella pneumoniae [37] = assay: Synergistic antibacterial activity against Klebsiella pneumoniae 1084/1957 producing KPC-3 assessed as meropenem MIC at 8 ug/ml by broth microdilution method; format: functional; settings: dose 8 µg/ml; in short: as §1
Escherichia coli [38] = assay: Synergistic antibacterial activity against Escherichia coli DH10B assessed as meropenem MIC at 8 ug/ml by broth microdilution method; format: functional; settings: dose 8 µg/ml
Klebsiella pneumoniae [39] = assay: Synergistic antibacterial activity against Klebsiella pneumoniae CAV 1636 producing OXA-181 assessed as meropenem MIC at 8 ug/ml by broth microdilution method; format: functional; settings: dose 8 µg/ml

Compound | K (Bacteria [1]) | MIC (Acinetobacter baumannii [2]) | MIC (Klebsiella pneumoniae [3]) | MIC (Pseudomonas aeruginosa [4]) | MIC (Klebsiella pneumoniae [5]) | MIC (Acinetobacter baumannii [6]) | K (Bacteria [7]) | MIC (Klebsiella pneumoniae [8]) | MIC (Klebsiella pneumoniae [9]) | MIC (Acinetobacter baumannii [10]) | MIC (Klebsiella pneumoniae [11]) | T1/2 (Bacteria [12]) | MIC (Acinetobacter baumannii [13]) | MIC (Pseudomonas aeruginosa [14]) | MIC (Klebsiella pneumoniae [15]) | MIC (Klebsiella pneumoniae [16]) | MIC (Klebsiella pneumoniae [17]) | MIC (Acinetobacter baumannii [18]) | MIC (Pseudomonas aeruginosa [19]) | T1/2 (Bacteria [20]) | other results
NC(=O)[C@@H]1CC[C@@H]2CN1C(=O)N2OS(=O)(=O)[O-].[Na+] [AVIBACTAM SODIUM] | 1.3 10^4/M/s | > 16 µg/mL | ≤ 0.12 µg/mL | > 16 µg/mL | ≤ 0.12 µg/mL | > 16 µg/mL | 2.9 10^4/M/s | ≤ 0.12 µg/mL | ≤ 0.12 µg/mL | > 16 µg/mL | 1 µg/mL | 82 min | 0.5 µg/mL | 1 µg/mL | 1 µg/mL | ≤ 0.12 µg/mL | ≤ 0.12 µg/mL | 2 µg/mL | 16 µg/mL | 33 min | MIC (Klebsiella pneumoniae [21]): 1 µg/mL; MIC (Klebsiella pneumoniae [22]): 0.25 µg/mL; MIC (Escherichia coli [23]): ≤ 0.12 µg/mL
O.O=C(NC1CCNCC1)[C@@H]1CC[C@@H]2CN1C(=O)N2OS(=O)(=O)O [RELEBACTAM] | 2.8 10^4/M/s | > 16 µg/mL | ≤ 0.12 µg/mL | 16 µg/mL | 0.25 µg/mL | > 16 µg/mL | 4.6 10^4/M/s | ≤ 0.12 µg/mL | 0.25 µg/mL | > 16 µg/mL | 16 µg/mL | 46 min | 0.25 µg/mL | 1 µg/mL | 16 µg/mL | ≤ 0.12 µg/mL | ≤ 0.12 µg/mL | 2 µg/mL | 16 µg/mL | 39 min | MIC (Klebsiella pneumoniae [21]): 4 µg/mL; MIC (Klebsiella pneumoniae [22]): 2 µg/mL; MIC (Escherichia coli [23]): ≤ 0.12 µg/mL
N#C[C@@H]1CC[C@@H]2CN1C(=O)N2OS(=O)(=O)[O-].[Na+] | 2.4 10^5/M/s | 16 µg/mL | 0.25 µg/mL | > 16 µg/mL | 0.25 µg/mL | 16 µg/mL | 2.3 10^4/M/s | ≤ 0.12 µg/mL | ≤ 0.12 µg/mL | 4 µg/mL | ≤ 0.12 µg/mL | 26 min | 0.5 µg/mL | 1 µg/mL | 0.25 µg/mL | ≤ 0.12 µg/mL | ≤ 0.12 µg/mL | 2 µg/mL | 16 µg/mL | 12 min | MIC (Acinetobacter baumannii [24]): 8 µg/mL; MIC (Pseudomonas aeruginosa [25]): 16 µg/mL; MIC (Klebsiella pneumoniae [26]): ≤ 0.12 µg/mL; MIC (Klebsiella pneumoniae [27]): ≤ 0.12 µg/mL; MIC (Escherichia coli [28]): ≤ 0.12 µg/mL; MIC (Klebsiella pneumoniae [29]): 1 µg/mL; MIC (Acinetobacter baumannii [30]): 2 µg/mL; MIC (Klebsiella pneumoniae [31]): 0.25 µg/mL; MIC (Klebsiella pneumoniae [32]): ≤ 0.12 µg/mL; MIC (Acinetobacter baumannii [33]): 16 µg/mL; MIC (Acinetobacter baumannii [34]): > 16 µg/mL; MIC (Klebsiella pneumoniae [35]): ≤ 0.12 µg/mL; MIC (Klebsiella pneumoniae [36]): ≤ 0.12 µg/mL; MIC (Klebsiella pneumoniae [37]): ≤ 0.12 µg/mL; MIC (Klebsiella pneumoniae [21]): 1 µg/mL; MIC (Klebsiella pneumoniae [22]): 0.25 µg/mL; MIC (Escherichia coli [38]): ≤ 0.12 µg/mL; MIC (Klebsiella pneumoniae [39]): ≤ 0.12 µg/mL; MIC (Escherichia coli [23]): ≤ 0.12 µg/mL
